Columns and labels:
NCI/ADR-RES = assay: Cytotoxicity in doxorubicin-resistant human MCF7/ADR cells assessed as reduction in cell viability incubated for 48 hrs by MTT assay; type: cell-based
Method in brief: (§1)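 Cells grown in RPMI-1640 with 10% heat-inactivated FBS at 37 °C, 5% CO2. Compounds were dissolved in DMSO and given as serial dilutions to cells seeded at 5 × 10^3 per well in log phase, for 48 h. MTT (5 mg/mL) was then added for 4 h, formazan dissolved in DMSO, and absorbance read at 570 nm.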

MCF7 = assay: Cytotoxicity in human MCF7 cells assessed as reduction in cell viability incubated for 48 hrs by MTT assay; type: cell-based; settings: MCF7, 48 h; method in brief: as §1

| Structure (SMILES) | IC50 (NCI/ADR-RES) [µM] | IC50 (MCF7) [µM] |
| --- | --- | --- |
| C=C1[C@H](O)[C@H]2[C@@H](OC(=O)c3ccccc3)[C@](C)(OC(C)=O)C[C@]2(O)[C@H](OC(C)=O)[C@@H](C)/C=C/C(C)(C)C(=O)[C@H](OC(C)=O)[C@H]1OC(C)=O | > 100 | > 100 |
| C=C1[C@H](O)[C@H]2[C@@H](OC(=O)c3ccccc3)[C@](C)(O)C[C@]2(O)[C@H](OC(C)=O)[C@@H](C)/C=C/C(C)(C)C(=O)[C@H](OC(C)=O)[C@H]1OC(=O)c1ccccc1 | > 100 | > 100 |
| C=C1[C@H](OC(C)=O)[C@H]2[C@@H](OC(=O)c3ccccc3)[C@](C)(O)C[C@]2(O)C(=O)[C@@H](C)/C=C/C(C)(C)C(=O)[C@H](OC(=O)C(C)C)[C@H]1OC(C)=O | > 100 | > 100 |
| C=C1[C@H](OC(C)=O)CC(=O)C(C)(C)/C=C/[C@H](C)C(=O)[C@@]2(OC(C)=O)C[C@H](C)[C@H](OC(=O)c3ccccc3)[C@@H]2[C@H]1OC(C)=O | 39.3 | 51.1 |
| C=C1[C@H](OC(C)=O)CC(=O)C(C)(C)/C=C/[C@H](C)C(=O)[C@@]2(OC(C)=O)C[C@H](C)[C@H](OC(C)=O)[C@@H]2[C@H]1OC(=O)c1ccccc1 | > 100 | > 100 |
| C=C1[C@H](OC(C)=O)[C@H]2[C@@H](OC(=O)c3ccccc3)[C@](C)(OC(C)=O)C[C@]2(O)C(=O)[C@@H](C)/C=C/C(C)(C)C(=O)[C@H](OC(C)=O)[C@H]1OC(=O)C(C)C | > 100 | > 100 |
| C=C1[C@H](OC(C)=O)[C@H]2[C@@H](OC(=O)c3ccccc3)[C@@H](C)C[C@]2(OC(C)=O)C(=O)[C@@H](C)/C=C/C(C)(C)C(=O)[C@H](O)[C@H]1OC(C)=O | > 100 | > 100 |
| C=C1[C@H](OC(C)=O)[C@H]2[C@@H](OC(=O)c3ccccc3)[C@@H](C)C[C@]2(OC(C)=O)C(=O)[C@@H](C)/C=C/C(C)(C)C(=O)[C@H](OC(C)=O)[C@H]1OC(C)=O | > 100 | > 100 |
| C=C1[C@H](OC(=O)c2ccccc2)[C@H]2[C@@H](OC(C)=O)[C@@H](C)C[C@]2(OC(C)=O)C(=O)[C@@H](C)/C=C/C(C)(C)C(=O)[C@H](O)[C@H]1OC(C)=O | > 100 | > 100 |
| C=C1[C@H](OC(=O)c2ccccc2)[C@H]2[C@@H](OC(C)=O)[C@@H](C)C[C@]2(OC(C)=O)C(=O)[C@@H](C)/C=C/C(C)(C)C(=O)[C@H](OC(=O)c2ccccc2)[C@H]1OC(C)=O | > 100 | > 100 |
| C=C1[C@H](OC(=O)c2ccccc2)[C@@H](OC(C)=O)[C@@H](OC(C)=O)C(C)(C)/C=C/[C@H](C)C(=O)[C@@]2(OC(C)=O)C[C@H](C)[C@H](OC(=O)c3ccccc3)[C@@H]2[C@H]1OC(C)=O | > 100 | > 100 |
| C=C1[C@H](OC(C)=O)[C@H]2[C@@H](OC(=O)c3ccccc3)[C@@H](C)C[C@]2(OC(C)=O)C(=O)[C@@H](C)/C=C/C(C)(C)C(=O)[C@H](O)[C@H]1OC(=O)c1ccccc1 | > 100 | > 100 |
| C=C1[C@H](OC(C)=O)[C@H]2[C@@H](OC(=O)c3ccccc3)[C@](C)(O)C[C@]2(O)C(=O)[C@@H](C)/C=C/C(C)(C)C(=O)[C@H](OC(C)=O)[C@H]1OC(=O)c1ccccc1 | > 100 | > 100 |
| C=C1[C@H](OC(C)=O)[C@H]2[C@@H](OC(=O)c3ccccc3)[C@](C)(OC(C)=O)C[C@]2(O)C(=O)[C@@H](C)/C=C/C(C)(C)C(=O)[C@H](OC(=O)C(C)C)[C@H]1OC(C)=O | > 100 | 50.2 |
| C=C1[C@H](OC(C)=O)[C@H]2[C@@H](OC(=O)c3ccccc3)[C@@H](C)C[C@]2(O)C(=O)[C@@H](C)/C=C/C(C)(C)C(=O)[C@H](O)[C@H]1OC(C)=O | > 100 | > 100 |
| C=C1[C@H](OC(C)=O)[C@H]2[C@@H](OC(=O)c3ccccc3)[C@@H](C)C[C@]2(OC(C)=O)C(=O)[C@@H](C)/C=C/C(C)(C)C(=O)[C@H](OC(C)=O)[C@H]1OC(=O)c1ccccc1 | > 100 | > 100 |
| C=C1[C@H](OC(C)=O)[C@H]2[C@@H](OC(=O)CC(C)=O)[C@@H](C)C[C@]2(O)C(=O)[C@@H](C)/C=C/C(C)(C)C(=O)[C@H](OC(C)=O)[C@H]1OC(=O)c1ccccc1 | > 100 | > 100 |
| COc1cccc2c1C(=O)c1c(O)c3c(c(O)c1C2=O)C[C@@](O)(C(=O)CO)C[C@@H]3O[C@H]1C[C@H](N)[C@H](O)[C@H](C)O1 [DOXORUBICIN] | 64.8 | – |

— ChEMBL document CHEMBL4422701, “Jatrophane Diterpenoids from Euphorbia glomerulans” (J Nat Prod, 2019)
